The target in series [1] is T1, Orexin/Hypocretin receptor type 1 (Mus musculus, UniProt P58307).
T1 sequence (P58307 whole entry): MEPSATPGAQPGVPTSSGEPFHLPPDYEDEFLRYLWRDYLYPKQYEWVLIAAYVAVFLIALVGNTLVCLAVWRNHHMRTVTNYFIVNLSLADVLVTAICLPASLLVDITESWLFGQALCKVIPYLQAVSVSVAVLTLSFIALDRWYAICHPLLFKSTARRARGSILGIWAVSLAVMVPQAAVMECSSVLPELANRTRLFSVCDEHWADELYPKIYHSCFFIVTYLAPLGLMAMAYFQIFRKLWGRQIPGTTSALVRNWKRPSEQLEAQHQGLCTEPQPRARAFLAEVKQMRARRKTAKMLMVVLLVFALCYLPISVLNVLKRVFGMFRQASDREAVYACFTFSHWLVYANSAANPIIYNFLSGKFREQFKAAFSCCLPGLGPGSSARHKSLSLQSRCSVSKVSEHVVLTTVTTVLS
Put plainly: Antagonist activity at mouse OX1 receptor expressed in CHO cells assessed as inhibition of orexin A-induced Ca2+ accumulation after 1 hr by Fluo-4-AM staining-based FLIPR assay. Type of series: functional, cell-based.

In series [2] the test system is Brain. Put plainly: Drug uptake in C57BL/6 mouse brain at 50 mg/kg after 1 hr by LC-MS/MS analysis. Particulars: in vivo. Set-up: dose 50 mg/kg. Type of series: ADME, organism-based. The gist of the method: (§1)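 Satellite PK group: oral gavage of 50 mg/kg suspended in 0.5% w/v methylcellulose in water, 10 mL/kg. Blood and brain taken after decapitation at 15 and 60 min post-dose, n = 3 mice per time point, stored at −20 °C. Brain homogenised in 2 mM KH₂PO₄; acetonitrile quench with internal standard; LC/MS/MS against six-level calibration curve. Mean ± SD reported.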

For series [3], the system named is Brain. Put plainly: Fraction unbound in C57BL/6 mouse brain at 50 mg/kg, po after 1 hr by LC-MS/MS analysis. It is filed as ADME, organism-based. Set-up: dose 50 mg/kg, route oral. To be noted: in vivo. The method in brief:
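Unbound fraction assessed in mouse brain homogenate by a slightly adapted literature method, measured separately from the dosed animals. Free brain level obtained by multiplying fraction unbound by brain concentration from the 50 mg/kg po satellite group at 60 min. Mean ± SD, n = 3.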

Series [4] is described as follows: AUC (infinity) in C57BL/6 mouse blood at 3 mg/kg, po. It is filed as ADME, organism-based. Set-up: time infinity, dose 3 mg/kg, route oral. The gist of the method:
(§2)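 Cassette PK in male C57BL/6 mice (20–30 g), up to five test compounds plus one reference. Iv 1 mg/kg in NMP/blank plasma 10/90 v/v, 5 mL/kg, saphenous vein. Oral 3 mg/kg suspended in 0.5% w/v carboxymethylcellulose in water/Tween 80 (99.5/0.5), 10 mL/kg gavage. Blood sampled 5 min (iv) or 15 min (po) to 24 h, n = 3 per time point, measured by LC/MS/MS.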

Series [5] concerns Mus musculus. The series is described as follows: Effect on locomotion in C57BL/6 mouse assessed as reduction of motility at 50 mg/kg, po measured up to 4 hrs. Type of series: functional, organism-based. Set-up: dose 50 mg/kg. The gist of the method: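 Mice habituated, then dosed orally immediately before lights-off (15:00, start of active phase); vehicle 0.5% methylcellulose in water. Inactivity = any minute with no infrared beam breaks. Per-animal difference between inactivity 15:00–19:00 post-dose and the same 4 h during habituation 24 h earlier. n = 6; one-way ANOVA with Dunnett's test versus vehicle.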

The nature of series [6]: Drug uptake in C57BL/6 mouse blood at 50 mg/kg after 1 hr by LC-MS/MS analysis. Set-up: dose 50 mg/kg. To be noted: read-out: Drug uptake. Type of series: ADME, organism-based. The method in brief: as §1
The subject of series [7] is Mus musculus. Put plainly: Induction of sleep in C57BL/6 mouse assessed as increase in rapid eye movement at 50 mg/kg, po measured during 1 hr by EEG/EMG analysis relative to vehicle-treated control. Type of series: functional, organism-based. Set-up: dose 50 mg/kg. The gist of the method:
(§3)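 Male C57Bl/6 mice with implanted cortical EEG and EMG electrodes, 2-week recovery, 12/12 h light cycle. Vehicle (0.5% methylcellulose, 10 mL/kg po) given on day 2 and compound po on day 3, just before lights off. Recording ran 23 h. 10 s epochs scored as wake, NREM or REM from EEG/EMG plus infrared motility. Each animal served as its own vehicle control.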

Series [8] concerns Mus musculus. Put plainly: Induction of sleep in C57BL/6 mouse assessed as rapid eye movement and non-rapid eye movement sleep balance at 50 mg/kg, po measured during 1 hr by EEG/EMG analysis relative to vehicle-treated control. Set-up: dose 50 mg/kg. It is filed as functional, organism-based. The method in brief: as §3
Series [9] in a line: Oral bioavailability in C57BL/6 mouse blood at 3 mg/kg. Type of series: ADME, organism-based. The gist of the method:
as §2

Series [10] can be described thus: Total blood clearance in C57BL/6 mouse at 1 mg/kg, iv. It is filed as ADME, organism-based. Set-up: dose 1 mg/kg, route intravenous. The gist of the method: as §2
The test system of series [11] is Mus musculus. Put plainly: Induction of sleep in C57BL/6 mouse assessed as increased rapid eye movement sleep proportion at 50 mg/kg, po measured during 1 hr by EEG/EMG analysis relative to vehicle-treated control. Type of series: functional, organism-based. Set-up: dose 50 mg/kg. The gist of the method:
(§4)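 Male C57Bl/6 mice with implanted cortical EEG screw electrodes and EMG, recovered 2 weeks, 12 h/12 h light/dark cycle. Crossover: vehicle (0.5% methylcellulose, 10 mL/kg po) on day 2, compound po on day 3, each given 5–15 min before lights-off. 23 h recordings; EEG filtered 0.3–30 Hz, EMG 5–30 Hz; 10 s epochs scored as wake, NREM or REM from EEG/EMG and infrared motility.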

Series [12] deals with Mus musculus. The series is described as follows: Induction of sleep in C57BL/6 mouse assessed as increase in total sleep time at 50 mg/kg, po measured during first 4 hrs by EEG/EMG analysis relative to vehicle-treated control.
Series [13] can be described thus: Ratio of drug level in brain to blood in C57BL/6 mouse at 3 mg/kg, po after 15 mins. It is filed as ADME, organism-based. Set-up: dose 3 mg/kg, route oral. The method in brief: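 Male C57BL/6 mice (20–30 g), cassette dosing of up to five compounds plus a reference. Blood and brain collected 15 min post-dose, n = 3. Brain homogenised in 2 mM KH2PO4 and extracted with acetonitrile. LC/MS/MS quantitation; mean brain/blood ratio.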

Series [14] is described as follows: Volume of distribution at steady state in C57BL/6 mouse at 1 mg/kg, iv. Type of series: ADME, organism-based. Set-up: dose 1 mg/kg, route intravenous. Particulars: in vivo, read-out: Vdss. The gist of the method:
as §2

For series [15], the system named is Mus musculus. The series is described as follows: Induction of sleep in C57BL/6 mouse assessed as increase in non-rapid eye movement at 50 mg/kg, po measured during 4 hrs by EEG/EMG analysis relative to vehicle-treated control. Type of series: functional, organism-based. Set-up: dose 50 mg/kg. The method in brief: as §4
The next series addresses T2, Orexin receptor type 2 (Mus musculus, UniProt P58308).
T2 sequence (P58308 whole entry): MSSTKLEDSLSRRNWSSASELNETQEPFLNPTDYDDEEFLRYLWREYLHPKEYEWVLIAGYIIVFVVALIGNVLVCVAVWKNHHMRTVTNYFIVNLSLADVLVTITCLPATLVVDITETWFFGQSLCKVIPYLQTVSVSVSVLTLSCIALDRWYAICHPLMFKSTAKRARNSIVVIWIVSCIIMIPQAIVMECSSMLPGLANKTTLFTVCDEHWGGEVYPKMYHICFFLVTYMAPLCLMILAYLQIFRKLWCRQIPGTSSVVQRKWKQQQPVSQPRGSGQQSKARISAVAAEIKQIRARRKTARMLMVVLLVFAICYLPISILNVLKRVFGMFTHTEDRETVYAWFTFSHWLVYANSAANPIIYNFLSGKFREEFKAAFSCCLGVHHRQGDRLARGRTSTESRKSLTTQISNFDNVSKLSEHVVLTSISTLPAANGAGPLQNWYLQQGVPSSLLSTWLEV
Put plainly: Antagonist activity at mouse OX2 receptor expressed in HEK cells assessed as inhibition of orexin A-induced Ca2+ accumulation after 1 hr by Fluo-4-AM staining-based FLIPR assay. Type of series: functional, cell-based, HEK293.

Series [16] in a line: Cmax in C57BL/6 mouse blood at 3 mg/kg, po. Type of series: ADME, organism-based. Set-up: dose 3 mg/kg, route oral. The method in brief: as §2
For series [17], the system named is Mus musculus. Put plainly: Induction of sleep in C57BL/6 mouse assessed as increase in rapid eye movement at 50 mg/kg, po measured during 4 hrs by EEG/EMG analysis relative to vehicle-treated control. It is filed as functional, organism-based. Set-up: dose 50 mg/kg. The gist of the method:
as §4

pKi: −log10 of the molar value. Active and inactive are the calls of the source. The calls are words filed in the database; no cut-off is given here.

As a reminder, the pKi is the Ki on a negative log10 scale, so that one unit is a factor of ten. What is called AUC(0-inf) is the area under the concentration-time curve extrapolated to infinity. A high value points to more exposure. As a reminder, the bioavailability is dose-corrected exposure relative to a reference, in per cent. A higher bioavailability goes with good availability. By clearance is commonly meant a measure of how efficiently the substance is removed, as volume per time. The low end stands for inefficient removal, the high end for efficient removal. In general, Kp refers to the ratio of the level in a tissue or fluid to that in plasma or blood. The Cmax is the peak of the concentration-time curve. As to `COc1ccnc(N2CCC3(CCCN(Cc4c[nH]c5ccccc45)C3=O)CC2)n1`, the results for the pKi (in [1]; on Orexin receptor type 2) were 6.34 and 7.23, respectively. The Drug uptake in the series on Brain [2] is reported as 8778 pmol/g. The Fu with Brain [3] was 0.61%. In addition, the AUC(0-inf) in series [4] is 2.09 µM·h. Moreover, the outcome with Mus musculus [5], with Mus musculus [11], in the series on Mus musculus [12] and in the series with Mus musculus [15] was Active. In addition, the concentration at 1 h in [6] is 6.91 µM. The result in the series on Mus musculus [7] and in the series on Mus musculus [8] was inactive. This compound showed a bioavailability in series [9] of 47%. For the same compound, the clearance in [10] is 28 mL/min/kg. The Kp at 0.25 h in [13] was determined as 1.1. The Vd in [14] was found to be 1.6 L/kg. This compound also registered a Cmax in [16] of 0.864 µM.
With `Cc1ccc(-n2nccn2)c(C(=O)N2CCN(c3nc4cc(Cl)ccc4o3)CC[C@H]2C)c1` [SUVOREXANT], the pKi in series [1] was 8.77; on Orexin receptor type 2, 8.06. Further, in the series with Brain [2], the Drug uptake is 10329 pmol/g. This compound also yielded a Fu with Brain [3] of 0.65%. In addition, the outcome in the series on Mus musculus [5], in the series with Mus musculus [11], in the series with Mus musculus [12], with Mus musculus [15] and with Mus musculus [17] was Active. The concentration at 1 h in series [6] was 10.5 µM.
